Screening results from PubChem BioAssay.
LMPTP inh – blocks human LMPTP phosphatase | P24666 | recombinant LMPTP-A, OMFP fluorogenic substrate, fluorescence intensity | inhibition, % at 20 µM | hit rate 0.22% among 360,000 | AID 651560;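 active = compounds that cut the enzyme signal by at least half of the control window in the single-dose screen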
Target sequence (P24666 whole entry, looked up): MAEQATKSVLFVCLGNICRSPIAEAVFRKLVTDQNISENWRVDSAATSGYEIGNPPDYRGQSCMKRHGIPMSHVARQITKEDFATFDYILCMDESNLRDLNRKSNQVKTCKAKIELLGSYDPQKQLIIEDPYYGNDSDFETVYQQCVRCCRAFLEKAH
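Test system: LMPTP-A phosphatase enzyme; input: 0.625 nM LMPTP-A final; reagent: OMFP substrate, 400 µM final; compound dosing: 20 µM single dose, 3% DMSO; incubation: 50 min dark incubation at room temperature; measured by: endpoint fluorescence intensity from OMFP dephosphorylation; measure: % inhibition relative to no-enzyme and uninhibited control wells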
DNMT1 block – inhibitors of human DNMT1 | hit rate 0.83% among 360,000 | P26358 | AID 588458 | DNMT1 molecular beacon, Hinp1I cleavage, fluorescence | inhibition (reported as % activation of signal), % at 10 µM; in the data active = inhibition above about 50%
Rpn11 inh – Rpn11 (human) deubiquitinase inhibition. inhibition, % at 20 µM. hit rate 0.59% among 360,000. human 26S proteasome, Ub4-pepOG fluorescence polarization; 20S core pre-blocked with epoxomicin. O00487;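 active = inhibition at 20 µM, scaled to each plate's controls, above about 33%, limit read from the data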
Target sequence (O00487 whole entry, looked up): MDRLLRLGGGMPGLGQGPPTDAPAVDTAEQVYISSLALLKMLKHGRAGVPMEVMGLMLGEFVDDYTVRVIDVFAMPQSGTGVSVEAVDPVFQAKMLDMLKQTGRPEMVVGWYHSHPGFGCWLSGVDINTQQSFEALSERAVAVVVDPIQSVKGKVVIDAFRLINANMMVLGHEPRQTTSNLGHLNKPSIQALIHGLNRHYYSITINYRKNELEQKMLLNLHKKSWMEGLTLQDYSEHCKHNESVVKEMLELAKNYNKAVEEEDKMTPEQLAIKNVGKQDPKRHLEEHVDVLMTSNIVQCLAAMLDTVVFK
Scp-1 inhibitor – Scp-1 (human) phosphatase inhibition; AID 493091; inhibition, % at 20 µM; hit rate 0.88% among 340,000; Recombinant Scp1, phosphopeptide, malachite green phosphate absorbance;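 active = inhibition above about 50% at 20 µM, limit read from the data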
Target sequence (Q9GZU7 76-261 limits assumed): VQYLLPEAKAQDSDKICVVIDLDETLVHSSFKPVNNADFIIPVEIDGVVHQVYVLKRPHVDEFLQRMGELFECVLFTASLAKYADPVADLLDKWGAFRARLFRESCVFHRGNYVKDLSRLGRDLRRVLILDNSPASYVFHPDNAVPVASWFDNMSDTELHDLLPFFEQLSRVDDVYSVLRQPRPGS
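System: SCP-1 catalytic domain; Reagent: Phospho 17-mer peptide substrate; Doses: one concentration, 20 µM, with 1.0% DMSO; Incubation: 45 min room-temperature reaction, 5 min colour, 30 min stabiliser; Signal: Phosphate-binding colour reagent, absorbance read at 630 nm.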
SUMO1 PPI mod – modulators of human SUMO1-mediated protein-protein interactions | SUMO1 binding to a labelled peptide, TR-FRET, 1 h | hit rate 0.33% among 360,000 | inhibition, % at 20 µM | P63165; in the data active = inhibition above about 37%
STEP block – blocks human striatal-enriched tyrosine phosphatase; P54829; recombinant STEP, OMFP fluorogenic substrate, fluorescence; inhibition, % at 20 µM; hit rate 0.25% among 360,000;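 active = inhibition at 20 µM, scaled per plate between control wells, above about 37%, limit read from the data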
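System: STEP phosphatase, cell-free reaction; Buffer or medium: Bis-Tris pH 6.0 buffer with DTT, detergent; Incubation: 20 min at room temperature, dark; Measured by: fluorescence, 480/540 nm.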
Scp-1 conf – Scp-1 (human) inhibition, single-dose confirmed | shares compounds with Scp-1 inhibitor | recombinant SCP-1 catalytic domain, phosphate release, malachite green absorbance | inhibition, % at 20 µM | hit rate 61% among 2,500 | AID 540281;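 active = inhibition of at least 30% at 20 µM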
Scp-1 MG ctr – colorimetric interference in Scp-1 counter-screen | shares compounds with Scp-1 inhibitor | apparent inhibition (interference), % at 20 µM | 2,500 tested, under 10 active | Colorimetric interference counterscreen, malachite green absorbance 630 nm;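 active = inhibition of at least 30% at 20 µM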;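 note: compounds added after enzyme reaction finished so only phosphate colour detection is probed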
Scp1 DSF – Scp-1 (human) binding by thermal shift. shares compounds with Scp-1 inhibitor. Recombinant SCP1, Sypro Orange thermal shift Tm. thermal shift relative to vanadate control, % at 40 µM. hit rate 25% among 1,500;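 active = substances whose mean melting-temperature shift, as a percentage of the reference inhibitor's shift, reaches about 5.3%, limit read from the data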
DNMT1 inh conf – DNMT1 inhibition confirmation, single concentration; DNMT1 molecular beacon HinP1I cleavage, fluorescence; hit rate 8% among 2,300; AID 602385; inhibition, % at 10 µM; shares compounds with DNMT1 block;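 active = average inhibition of at least 30% in the single-concentration confirmation test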
Beacon interf – counter-screen for DNMT1 inhibitors: spectral interference; DNMT1 molecular beacon spectral interference counterscreen, fluorescence 485/520; activation (fluorescence interference), % at 10 µM; AID 602387; hit rate 1% among 2,300; shares compounds with DNMT1 block;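 active = activation of at least 30% at 10 µM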;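 note: DNMT1 catalytic domain with a HinP1I cleavage step and a FAM/dabcyl DNA beacon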
Rpn11 confirm – Rpn11 inhibition confirmation, single concentration. shares compounds with Rpn11 inh. hit rate 29% among 1,900. inhibition, % at 20 µM. purified human 26S proteasome, Ub4-pepOG fluorescence polarization; proteasome pretreated with epoxomicin
MMP-2 inh – MMP-2 (human) inhibition counter-screen. shares compounds with Rpn11 inh. recombinant MMP-2, FRET peptide cleavage fluorescence. inhibition, % at 20 µM. hit rate 4% among 1,900. AID 602330;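 note: human MMP-2 activated beforehand with APMA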
Thrombin inh – blocks bovine thrombin, flagging nonselective RPN11 hits. shares compounds with Rpn11 inh. bovine thrombin cleavage of Ub4-pepOG, fluorescence polarization. inhibition, % at 20 µM. hit rate 13% among 1,900;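 active = mean inhibition at least 40% at 20 µM, or signal 3 deviations below plate average, so some actives read negative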
STEP conf – confirmation of human STEP phosphatase inhibitors | shares compounds with STEP block | hit rate 32% among 520 | recombinant STEP, OMFP fluorogenic substrate, fluorescence | inhibition, % at 20 µM; call rule not given here
Large screens that a line does not name were inactive (follow-up assays come after a bar, where shown). The list is not random: actives were taken first. Their share in the collection is about 2.3%. Cut-off read from the data, not from the text of the source, unless noted: active = inhibition above about 40%; inactive = the rest.

Cc1nc2cc(-c3ccc(Br)cc3)[nH]n2c(=O)c1Cl	Scp-1 inhibitor 96, STEP block 97 | Scp-1 conf inactive | Scp-1 MG ctr inactive | STEP conf inactive
CC(=O)c1ccc(S(=O)(=O)Nc2cccc(-n3cnnn3)c2)cc1	DNMT1 block 100, Scp-1 inhibitor 77, STEP block 97 | Scp-1 conf 65 | Scp-1 MG ctr inactive | Scp1 DSF inactive | DNMT1 inh conf inactive | Beacon interf inactive | STEP conf 99
Cc1c(CC(=O)O)c(=O)oc2c(C)c3occ(-c4ccc(Br)cc4)c3cc12	Scp-1 inhibitor 52, STEP block 69 | Scp-1 conf 62 | Scp-1 MG ctr inactive | Scp1 DSF inactive | STEP conf inactive
O=C(NC(c1ccc(-c2ccccc2)cc1)c1cnccn1)C1CCN(Cc2ccc3c(c2)OCO3)CC1 (centres undefined)	none (no result: Scp-1 inhibitor)
CCn1nnnc1NCc1ccc(SC)cc1	none
O=C(Cn1cnc2c(nnn2-c2ccccc2)c1=O)NCc1ccc(F)cc1	Rpn11 inh 73, Scp-1 inhibitor 101, STEP block 77 | Scp-1 conf 96 | Scp-1 MG ctr inactive | Scp1 DSF inactive | Rpn11 confirm 61 | MMP-2 inh 46 | Thrombin inh inactive | STEP conf inactive
Cn1c(=O)cc(OCC(=O)NCCC2=CCCCC2)c2ccccc21	none | Scp-1 conf inactive | Scp-1 MG ctr inactive
Cc1[nH]ccc2c1[nH]c1cc(=O)ccc12	none
Cc1ccc(CCNC(=O)CCNS(=O)(=O)c2ccc3c(c2)oc(=O)n3C)cc1	none | Scp-1 conf inactive | Scp-1 MG ctr inactive
O=C(N/N=C/C=C/c1ccccc1)c1cc2c(ccc3ccccc32)o1	LMPTP inh 63, DNMT1 block 94, Rpn11 inh 99, Scp-1 inhibitor 102, STEP block 66 | Scp-1 conf 81 | Scp-1 MG ctr inactive | Scp1 DSF inactive | DNMT1 inh conf inactive | Beacon interf inactive | Rpn11 confirm inactive | MMP-2 inh inactive | Thrombin inh inactive | STEP conf inactive
O=C(N/N=C/c1ccc(Br)cc1)c1ccc(Br)o1	Scp-1 inhibitor 100, STEP block 47 | Scp-1 conf 82 | Scp-1 MG ctr inactive | Scp1 DSF inactive | STEP conf 71
Cc1ccc2oc(-c3cc(NC(=O)c4ncn[nH]4)ccc3O)nc2c1	Scp-1 inhibitor 85, STEP block 78 | Scp-1 conf 81 | Scp-1 MG ctr inactive | Scp1 DSF inactive | STEP conf inactive
NC1=NC(=O)C(CC(=O)NCc2ccccc2)S1 (centres undefined)	none | Scp-1 conf inactive | Scp-1 MG ctr inactive
C=CCn1c(SCC(=O)NCC2CCCO2)nc2scc(-c3ccco3)c2c1=O (centres undefined)	none
O=C(N/N=C/c1ccccc1F)c1cc2c(ccc3ccccc32)o1	DNMT1 block 82, Rpn11 inh 149, Scp-1 inhibitor 103, STEP block 97 | Scp-1 conf 67 | Scp-1 MG ctr inactive | Scp1 DSF inactive | DNMT1 inh conf inactive | Beacon interf inactive | Rpn11 confirm 99 | MMP-2 inh inactive | Thrombin inh inactive | STEP conf inactive
COc1ccc(CN2CCN(C(=O)c3ccccc3C(=O)c3ccccc3)CC2)cc1F	none (no result: Scp-1 inhibitor)
COC(=O)C1C(=O)N(S(=O)(=O)c2ccc([N+](=O)[O-])cc2)c2ccccc21 (centres undefined)	none (no result: DNMT1 block, Rpn11 inh, Scp-1 inhibitor, STEP block)
Cc1cc(C(=O)COC(=O)C(C)NC(N)=O)c(C)n1Cc1ccco1 (centres undefined)	none
CN(C)c1ccc(C(=O)OCC(=O)Nc2ccc(S(N)(=O)=O)cc2)cc1	Scp-1 inhibitor 99, SUMO1 PPI mod 58, STEP block 40 | Scp-1 conf 75 | Scp-1 MG ctr inactive | Scp1 DSF 11 | STEP conf 101
O=C(N/N=C/c1cccnc1)c1ccc(NC(=O)c2cccc(Cl)c2)cc1	Rpn11 inh 64, Scp-1 inhibitor 70, SUMO1 PPI mod 61, STEP block 94 | Scp-1 conf 72 | Scp-1 MG ctr inactive | Scp1 DSF 8.4 | Rpn11 confirm 44 | MMP-2 inh inactive | Thrombin inh inactive | STEP conf 61
Cc1cc(=O)oc2cc(NC(=O)c3ccc(OC(F)F)cc3)ccc12	Scp-1 inhibitor 87, STEP block 84 | Scp-1 conf 79 | Scp-1 MG ctr inactive | Scp1 DSF inactive | STEP conf inactive
CC[n+]1c(/C=C(\C)SC)sc2ccccc21	none
Cn1c(NC(=O)/C=C/c2ccccc2)cc(=O)n(C)c1=O	none | Scp-1 conf inactive | Scp-1 MG ctr inactive
O=S(=O)(Nc1ccccc1)c1cccc2nsnc12	LMPTP inh 58, Scp-1 inhibitor 78, STEP block 84 | Scp-1 conf 59 | Scp-1 MG ctr inactive | Scp1 DSF inactive | STEP conf 40
COc1cccc(N2[C@@H](CC(=O)O)c3ccc(/C=C/C(=O)O)cc3S2(=O)=O)c1	DNMT1 block 102, Scp-1 inhibitor 70, STEP block 50 | Scp-1 conf 54 | Scp-1 MG ctr inactive | Scp1 DSF inactive | DNMT1 inh conf inactive | Beacon interf inactive | STEP conf 36
O=C(c1ccc([N+](=O)[O-])cc1)c1cc2ccc(O)cc2oc1=O	Scp-1 inhibitor 72, STEP block 53 | Scp-1 conf 55 | Scp-1 MG ctr inactive | Scp1 DSF 5.7 | STEP conf inactive
